Test results: ChEMBL document CHEMBL4270554, “Discovery of the cancer cell selective dual acting anti-cancer agent (Z)-2-(1H-indol-3-yl)-3-(isoquinolin-5-yl)acrylonitrile (A131)” (Eur J Med Chem, 2018)

Key:
Type in all cases: functional
[1] = Antiproliferative activity against human NCC24 cells after 72 hrs by MTT assay
Outline: (§1)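 Cells cultured at 37 °C, 5% CO₂ in medium with 10% FBS and penicillin/streptomycin, used within 12-20 passages. Seeded at 2.5×10^3 cells/well for 24 h, then compound added from DMSO stocks at 200-fold final concentration (final DMSO 0.5% v/v). After 72 h, 0.5 mg/mL MTT for 3 h, formazan dissolved in DMSO, A570 read. IC50 from sigmoidal fit; three independent determinations.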

[2] = Antiproliferative activity against human NCC59 cells after 72 hrs by MTT assay; outline: as §1
SCH = assay: Antiproliferative activity against human SCH cells after 72 hrs by MTT assay; outline: as §1
[3] = Antiproliferative activity against human NCC19 cells after 72 hrs by MTT assay; outline: as §1
MDA-MB-231 = assay: Antiproliferative activity against human MDA-MB-231 cells after 72 hrs by MTT assay; settings: MDA-MB-231, 72 h; outline: as §1

Work on `N#C/C(=C\c1cccc2cnccc12)c1c[nH]c2ccccc12` yielded a GI50 [1] of 1200 nM, a GI50 [2] of 900 nM and a GI50 (SCH) of 1700 nM. It also gave a GI50 [3] of 4600 nM and a GI50 (MDA-MB-231) of 1100 nM.
